Test [1] deals with Delta-type opioid receptor (Homo sapiens, UniProt P41143). Put plainly: Inhibition of [125I]deltorphin binding to human delta opioid receptor from membranes of HEK293 cells. Type of test: cell membranes. The gist of the method:
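Displacement of [125I]-Deltorphin from membranes of HEK293 cells overexpressing human delta opioid receptor, read by classical filter binding. IC50 came from full dose–response curves on purified material, in single determinations.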

For the next test, the target named is Mu-type opioid receptor (Homo sapiens, UniProt P35372). The test can be described thus: Inhibition of [125I]Enkephalin binding to human mu opioid receptor from membranes of HEK293 cells. Type of test: cell membranes. The method, boiled down:
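Filter binding on membranes of HEK293 cells overexpressing human mu opioid receptor, measuring displacement of [125I]-Enkephalin. IC50 came from full dose–response curves on purified material, in single determinations.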

The target in test [2] is T1, Kappa-type opioid receptor (Homo sapiens, UniProt P41145). The test can be described thus: Inhibition of [125I]-(D-Pro10)-Dynorphin A binding to human kappa opioid receptor from membranes of HEK293 cells. Type of test: cell membranes. The method, boiled down: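 Classical filter binding on membranes from HEK293 cells overexpressing human kappa opioid receptor, measuring displacement of [125I]-(D-Pro10)-Dynorphin A. Purified compounds were run as full dose–response curves and reported as mean IC50 ± SEM. Crude or partially purified mixtures were screened at a single concentration for percent inhibition of radioligand binding.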
T1 sequence (P41145 whole entry): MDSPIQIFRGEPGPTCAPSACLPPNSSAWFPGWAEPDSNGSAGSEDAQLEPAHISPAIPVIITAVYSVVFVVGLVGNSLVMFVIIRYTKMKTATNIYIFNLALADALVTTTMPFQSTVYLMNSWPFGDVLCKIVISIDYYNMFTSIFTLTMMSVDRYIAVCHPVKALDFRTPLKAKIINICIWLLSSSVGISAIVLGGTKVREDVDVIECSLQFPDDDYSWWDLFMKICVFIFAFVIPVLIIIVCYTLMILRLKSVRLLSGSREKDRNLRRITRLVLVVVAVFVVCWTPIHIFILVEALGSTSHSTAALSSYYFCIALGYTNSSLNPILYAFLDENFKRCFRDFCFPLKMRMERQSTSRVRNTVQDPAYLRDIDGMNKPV

The target of test [3] is T1, Kappa-type opioid receptor. Put plainly: Effective dose for agonistic activity towards human kappa opioid receptor from membranes of HEK293 cells was determined by radiolabeled [35S]GTP-gamma-S, assay. The test is classed as functional, cell membranes. In general terms: GTPγS is a poorly hydrolysed GTP analogue; its binding reports G protein activation.
The target in test [4] is T1, Kappa-type opioid receptor. The test can be described thus: Inhibitory concentration against [125I]-(D-Pro10)-Dynorphin A binding to human kappa opioid receptor from membranes of HEK293 cells. The test is classed as cell membranes. The settings on record: concentration not given here. The method, boiled down:
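Filter binding on membranes from HEK293 cells overexpressing the human kappa opioid receptor. Displacement of [125I]-(D-Pro10)-Dynorphin A was measured, with full dose–response curves on purified material. IC50 is the mean of determinations, quoted with SEM.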

In general, IC50 refers to the point on the concentration scale where inhibition reaches its midpoint. A high value points to lower potency. What is called inhibition is the relative decrease from the control value, in per cent. Read a low inhibition as a weak effect.

Sequence of Delta-type opioid receptor (P41143 whole entry): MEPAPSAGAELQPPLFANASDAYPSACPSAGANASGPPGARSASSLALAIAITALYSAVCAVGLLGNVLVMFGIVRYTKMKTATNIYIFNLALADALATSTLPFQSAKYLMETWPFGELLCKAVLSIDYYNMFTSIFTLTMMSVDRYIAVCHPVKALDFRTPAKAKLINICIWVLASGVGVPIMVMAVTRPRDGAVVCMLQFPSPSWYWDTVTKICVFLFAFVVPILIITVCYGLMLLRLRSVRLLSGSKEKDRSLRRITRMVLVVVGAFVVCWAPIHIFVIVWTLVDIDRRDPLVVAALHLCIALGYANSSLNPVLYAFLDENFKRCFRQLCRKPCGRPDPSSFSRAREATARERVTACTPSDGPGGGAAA
Sequence of Mu-type opioid receptor (P35372 whole entry): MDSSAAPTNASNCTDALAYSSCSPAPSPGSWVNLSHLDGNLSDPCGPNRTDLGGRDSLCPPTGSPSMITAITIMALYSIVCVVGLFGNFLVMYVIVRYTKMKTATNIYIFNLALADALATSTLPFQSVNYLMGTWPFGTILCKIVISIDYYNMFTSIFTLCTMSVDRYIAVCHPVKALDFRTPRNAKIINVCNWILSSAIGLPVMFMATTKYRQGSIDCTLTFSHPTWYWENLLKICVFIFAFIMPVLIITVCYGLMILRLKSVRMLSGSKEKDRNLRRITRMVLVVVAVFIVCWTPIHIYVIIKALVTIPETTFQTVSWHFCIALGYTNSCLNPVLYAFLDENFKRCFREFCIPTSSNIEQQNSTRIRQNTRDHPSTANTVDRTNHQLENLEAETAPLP

In the case of `COc1ccc(C(CN2CCCC2)n2cccc(-c3ccc(C(F)(F)F)cc3)c2=O)cc1` (stereo unspecified), the 50% inhibitory concentration (IC50) in test [1] is over 10000 nM; at Mu-type opioid receptor, over 10000 nM; in test [2] it was 320 nM.

Regarding `Cc1cc(-c2cccn(C(CN3CCC(O)C3)c3ccccc3)c2=O)ccc1F` (stereo unspecified), the figures for the IC50 (in test [1]; on Mu-type opioid receptor; in test [2]) were over 10000 nM, over 5000 nM and 8.4 nM, respectively.

As to `O=c1c(-c2ccccc2)cccn1C(CN1CCC(O)C1)c1ccccc1` (stereo in doubt; 20a), the IC50 in test [1] was over 10000 nM; at Mu-type opioid receptor it was over 10000 nM; in test [2], 465 nM.

As to `COc1ccc(OC)c(-c2cccn(C(CN3CCC(O)C3)c3ccccc3)c2=O)c1` (stereo unspecified), the IC50 in test [1] is over 10000 nM; on Mu-type opioid receptor, 2220 nM; in test [2], 6.9 nM.

In test [2], `O=c1c(Nc2ccccc2)cccn1C(CN1CCCC1)c1ccccc1` (stereo unspecified) had an IC50 of over 1000 nM.

For `O=c1c(-c2cccc(CO)c2)cccn1C(CN1CCC(O)C1)c1ccccc1` (stereo unspecified), the figures for the concentration for half-maximal inhibition (IC50) (in test [1]; on Mu-type opioid receptor; in test [2]) were over 10000 nM, over 5000 nM and 9.6 nM, respectively.

Turning to `O=c1c(-c2ccc(Cl)cc2Cl)cncn1C(CN1CCCC1)c1ccccc1` (stereo unspecified), the IC50 is over 10000 nM in test [1], 9600 nM on Mu-type opioid receptor and 41 nM in test [2]. For the same compound, the ED50 in test [3] came out at 615 nM.

On to `CCN(CC)c1ccc(C(CN2CCCC2)n2cccc(-c3ccc(C(F)(F)F)cc3)c2=O)cc1` (stereo unspecified), for which the IC50 in test [1] was over 10000 nM; at Mu-type opioid receptor, over 10000 nM; in test [2], 3080 nM.

As to `O=C(O)COc1cccc(C(CN2CCCC2)n2cccc(-c3ccc(C(F)(F)F)cc3)c2=O)c1` (stereo unspecified), the IC50 was 5600 nM in test [1], over 10000 nM at Mu-type opioid receptor and 420 nM in test [2].

As to `Nc1cccc(-c2cccn(C(CN3CCC(O)C3)c3ccccc3)c2=O)c1` (stereo unspecified), the IC50 in test [1] is over 10000 nM; at Mu-type opioid receptor, 2910 nM; in test [2], 25 nM.

As for `O=c1c(-c2ccc(C(F)(F)F)cc2)cccn1C(CN1C=CC=CC=N1)c1ccccc1` (stereo unspecified), the IC50 in test [1] was over 10000 nM; on Mu-type opioid receptor, over 10000 nM; in test [2] it was 1400 nM.

Turning to `Cc1ccc(C(C)Nc2cccn(C(CN3CCCC3)c3ccccc3)c2=O)cc1` (stereo unspecified), the half-maximal inhibitory concentration (IC50) was over 10000 nM in test [1], over 10000 nM at Mu-type opioid receptor and 330 nM in test [2].

On to `CC(=O)c1ccc(-c2cccn(C(CN3CCC(O)C3)c3ccccc3)c2=O)s1` (stereo unspecified), for which the IC50 was over 10000 nM in test [1], over 10000 nM at Mu-type opioid receptor and 38 nM in test [2].

Take `CC(=O)c1ccc(-c2cccn(C(CN3CCC(O)C3)c3ccccc3)c2=O)cc1` (stereo unspecified): the IC50 in test [1] was over 10000 nM; on Mu-type opioid receptor it was 1750 nM; in test [2], 14 nM.

Consider `O=C1COc2ccc(C(CN3CCCC3)n3cccc(-c4ccc(C(F)(F)F)cc4)c3=O)cc2N1` (stereo unspecified), for which the figures for the IC50 (in test [1]; on Mu-type opioid receptor; in test [2]) were over 10000 nM, over 10000 nM and 57 nM, respectively.

As to `O=C(O)c1cccc(-c2cccn(C(CN3CCC(O)C3)c3ccccc3)c2=O)c1` (stereo unspecified), the inhibition in test [4] amounted to 41%.

As to `O=c1c(-c2ccc(F)cc2)cccn1C(CN1CCC(O)C1)c1ccccc1` (stereo unspecified), the IC50 is over 10000 nM in test [1], over 10000 nM at Mu-type opioid receptor and 33 nM in test [2].

Turning to `O=c1c(-c2ccc(C(F)(F)F)cc2)cccn1C(Cn1ccnc1)c1ccccc1` (stereo unspecified), the 50% inhibitory concentration (IC50) in test [2] is over 10000 nM.

As for `O=c1c(-c2ccc(OC(F)(F)F)cc2)cccn1C(CN1CCC(O)C1)c1ccccc1` (stereo unspecified), the results for the IC50 (in test [1]; on Mu-type opioid receptor; in test [2]) were over 10000 nM, over 5000 nM and 7.6 nM, respectively.

For the compound `COc1ccccc1-c1cccn(C(CN2CCC(O)C2)c2ccccc2)c1=O` (stereo unspecified), the IC50 in test [1] is over 10000 nM; in test [2] it was 94 nM.

Consider `COc1ccc(Cl)cc1-c1cccn(C(CN2CCC(O)C2)c2ccccc2)c1=O` (stereo unspecified), for which the 50% inhibitory concentration (IC50) is over 10000 nM in test [1], 190 nM at Mu-type opioid receptor and 53 nM in test [2].

With `COc1ccc(F)cc1-c1cccn(C(CN2CCC(O)C2)c2ccccc2)c1=O` (stereo unspecified), the IC50 in test [1] was 460 nM; on Mu-type opioid receptor, over 10000 nM; in test [2], 5.5 nM. The compound further displayed an ED50 in test [3] of 32 nM.

Compound `O=c1c(-c2ccccc2)cncn1C(CN1CCCC1)c1ccccc1` (stereo unspecified) yielded a half-maximal inhibitory concentration (IC50) in test [2] of 1760 nM.

As for `O=Cc1ccccc1-c1cccn(C(CN2CCC(O)C2)c2ccccc2)c1=O` (stereo unspecified), the IC50 in test [1] was over 10000 nM; in test [2], 13 nM.

As for `O=c1c(-c2ccccc2)ccnn1C(CN1CCCC1)c1ccccc1` (stereo unspecified), the IC50 in test [2] was 550 nM.

On to `O=c1c(-c2ccc(C(F)(F)F)cc2)cccn1C(CN1CCOCC1)c1ccccc1` (stereo unspecified), for which the results for the IC50 (in test [1]; at Mu-type opioid receptor; in test [2]) were over 10000 nM, over 10000 nM and 700 nM, respectively.

For the compound `O=c1c(-c2ccccc2)cccn1C(CN1CCC(O)C1)c1ccccc1` (stereo in doubt; 14f), the IC50 in test [1] (hek293) was over 10000 nM; at Mu-type opioid receptor (hek293), over 10000 nM; in test [2] it was 470 nM.

`O=c1c(-c2ccccc2)nccn1C(CN1CCCC1)c1ccccc1` (stereo unspecified) gave an IC50 in test [2] of 2450 nM. This counts as single-digit micromolar.

Take `Cc1ccc(Nc2cccn(C(CN3CCCC3)c3ccccc3)c2=O)cc1` (stereo unspecified): the IC50 was over 10000 nM in test [1] and 94 nM in test [2].

For the compound `COc1cccc(OC)c1-c1cccn(C(CN2CCC(O)C2)c2ccccc2)c1=O` (stereo unspecified), the IC50 is over 10000 nM in test [1], 3910 nM at Mu-type opioid receptor and 9.8 nM in test [2].

For `O=c1c(-c2ccc(Cl)cc2Cl)cccn1C(CN1CCCC1)c1ccccc1` (stereo unspecified), the IC50 in test [1] is over 10000 nM; at Mu-type opioid receptor it was 2100 nM; in test [2], 2.3 nM.

As to `O=c1c(-c2cccc(OC(F)(F)F)c2)cccn1C(CN1CCC(O)C1)c1ccccc1` (stereo unspecified), the IC50 was over 10000 nM in test [1], over 5000 nM on Mu-type opioid receptor and 22 nM in test [2].

Turning to `O=c1c(Nc2ccc(C(F)(F)F)cc2)cccn1C(CN1CCCC1)c1ccccc1` (stereo unspecified), the results for the IC50 (in test [1]; on Mu-type opioid receptor; in test [2]) were over 10000 nM, 10000 nM and 82 nM, respectively.
